Source: PubChem BioAssay (several laboratories)
Beta2AR agonist – beta2AR agonists driving receptor internalization, primary screen, cell-based, FAP fluorogen, flow cytometry. actives 0.43% (n = 340,000). Beta-2 adrenergic receptor (Homo sapiens), P07550. response, % (test concentration not listed). Am2.2-beta2AR cells;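 active means response above a set limit, near 3 SD of response in nonfluorescent compounds, cut at about 42% in these data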
Target sequence (P07550 whole entry, looked up): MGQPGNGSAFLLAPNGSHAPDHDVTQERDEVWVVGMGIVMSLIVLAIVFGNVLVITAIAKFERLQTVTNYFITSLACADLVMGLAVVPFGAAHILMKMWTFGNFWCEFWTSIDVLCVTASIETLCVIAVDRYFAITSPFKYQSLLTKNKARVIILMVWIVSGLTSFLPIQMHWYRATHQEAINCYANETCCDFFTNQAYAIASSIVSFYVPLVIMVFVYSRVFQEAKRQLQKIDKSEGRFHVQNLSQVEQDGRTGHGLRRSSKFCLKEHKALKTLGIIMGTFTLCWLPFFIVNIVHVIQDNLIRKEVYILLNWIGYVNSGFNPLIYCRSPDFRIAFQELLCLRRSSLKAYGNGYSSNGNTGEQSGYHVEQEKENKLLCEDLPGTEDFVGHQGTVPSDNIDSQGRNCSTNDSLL
CHOP UPR activ – activators of apoptotic CHOP UPR arm, primary screen, cell-based, CHO-CHOP luciferase reporter, luminescence, uHTS; actives 0.34% (n = 330,000); activation, % at 10 µM; AID 449763, 2010; UPR activation; percent of tunicamycin response over DMSO baseline;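 active means at 10 µM dose, activation of 40% or more, normalized to positive control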;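 further: 100% = tunicamycin at 10 µg/mL and 0% = DMSO alone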
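Material: CHO-CHOP cells, stable luciferase reporter of PERK-eIF2a-CHOP signalling; quantity: 500 reporter cells seeded per well; buffer or medium: F12 medium containing 10% fetal bovine serum; compound: one dose, 10 µM in 0.5% DMSO; incubation: 6 h compound treatment, 37 °C; measured by: Steady-Glo luciferase luminescence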
UPR XBP1 act – activators of adaptive XBP1 UPR arm, primary screen, cell-based, CHO-XBP1 luciferase reporter, luminescence, uHTS; IRE1-XBP1 UPR activation; percent of tunicamycin response, DMSO as zero; activation, % at 20 µM; actives 0.33% (n = 330,000); AID 463104, 2010;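 active means versus positive control, 20 µM dose yields 30% or more activation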;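 further: 100% = tunicamycin at 10 µg/mL and 0% = DMSO only wells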
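Material: CHO cell line with stable XBP1 luciferase reporter; schedule: 16-18 h cell attachment at 37 °C, then 6 h compound exposure; signal: glow luminescence from Steady-Glo reagent; medium: serum-containing F12 medium, 10% FBS; benchmarks: tunicamycin 10 µg/mL and vehicle-only wells; read-out: percent activation relative to tunicamycin reference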
VLA-4 inh – inhibition in human VLA-4 binding assay, primary screen, VLA-4 allosteric modulator project, MLPCN library, flow cytometry, VLA-4 expressing cells; ligand binding flow cytometry; inhibition, % (about 7 µM as worked out from the volumes in the protocol); actives 0.2% (n = 330,000); Integrin alpha-4 (Homo sapiens), P13612; in the data active means inhibition above about 50%
CHOP inh – inhibitors of CHOP promoter induction, primary screen, cell-based, unfolded protein response, luciferase reporter; inhibition, % at 10 µM; AID 2732, 2010; CHO-K1 CHOP-promoter luciferase, tunicamycin-induced, 15-18 h; actives 3.8% (n = 220,000);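 active means compounds that reduced the stress-induced luciferase reporter signal by more than about 70% of percent inhibition, limit read from the data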;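 further: 0% = tunicamycin plus vehicle and 100% = wells without tunicamycin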
B2AR ag CP1 – beta2AR agonists via receptor internalization, confirmation, cell-based, FAP fluorogen, flow cytometry, single point, cherry pick 1 | percent response (surface receptor), % at 10 µM | shares compounds with Beta2AR agonist | actives 25% (n = 1,100) | Am2.2-beta2AR cells, FAP surface receptor; active compounds read low;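 active means surface receptor percent response at or below 58%, roughly 3 SD from nonfluorescent compounds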
FAP fluor counter – flagged in Am2.2 fluorescence counterscreen for beta-2AR agonists; shares compounds with Beta2AR agonist; Am2.2 cells, FAP fluorogen flow cytometry; active compounds read low; calls only at 10 µM; 1,100 tested, under 10 active;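 active means percent response below a set limit in fluorescence channel 1 and below 50% in channel 8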
Starred values were filed as active, the others as inactive; i = inactive; x = not tested or not shown. The full list was thinned out, with hits kept by preference.

SMILES	Beta2AR agonist	CHOP UPR activ	UPR XBP1 act	VLA-4 inh	CHOP inh	B2AR ag CP1	FAP fluor counter
COc1ccc(CN(CC(O)COc2cccc3[nH]cc(C)c23)C(C)(C)C)cc1 (stereo not drawn)	2	-1	5	-5	x	x	x
Cc1cccc(N2CCN(C(=O)C3CCC(=O)N(C4CC4)C3)CC2)c1C (stereo not drawn)	8	3	-4	8	x	x	x
CC1(C)CC(=O)C/C(=N/NC(=O)c2ccc(-c3ccccc3)cc2)C1	-14	-1	-2	3	24	x	x
CC(C)(C)NC(=O)C(c1ccc(F)cc1)N(Cc1ccccc1Cl)C(=O)c1ccn[nH]1 (stereo not drawn)	-4	-1	-1	4	33	98	i
CC1CCN(C(C(=O)Nc2ccc3c(c2)OCO3)c2ccccc2)CC1 (stereo not drawn)	-1	1	2	3	68	97	i
C=CCNC(=O)c1cnc(-c2ccccc2)nc1-c1ccccc1	-8	-1	1	1	x	x	x
O=C(NCCCN1CCN(CCCNC(=O)c2ccc(F)cc2)CC1)c1ccc(F)cc1	-9	1	0	12	-25	125	i
Cc1ccc2c(c1)C(c1ccncc1)=NNC(c1cccnc1)=N2	-14	2	-1	-3	-3	x	x
COc1ccc(C2C(=O)NN=C2C)cc1 (stereo not drawn)	-2	x	x	x	x	x	x
CC(=O)c1ccc(OCc2cc(C(=O)N(C)CCOc3ccc(C)cc3)no2)cc1	86*	4	-3	11	x	20*	i
c1ccc(OCCCCn2cnc3ccccc32)cc1	45*	1	-3	10	x	100	i
COc1ccc(C2/C=C\CN(C(=O)c3ccc(C)cc3)CC(=O)N2Cc2ccc(F)cc2)cc1 (stereo not drawn)	9	2	3	x	22	102	i
c1nc(NCCN2CCOCC2)c2sc3nc(N4CCOCC4)c4c(c3c2n1)CCC4	46*	x	x	17	20	57*	i
COc1ccc(C2=NN(C(=O)c3cccs3)C(c3ccc(OC)cc3)C2)cc1 (stereo not drawn)	44*	0	-3	0	36	43*	i
CC(C)(Oc1ccc(Cl)cc1)C(=O)OCc1nc2ccsc2c(=O)[nH]1	7	1	2	2	x	x	x
CN(C)CCCN(C(=O)c1ccc([N+](=O)[O-])s1)c1nc2cc3c(cc2s1)OCCO3	42*	20	3	17	x	84	i
CC(=O)Nc1ccccc1C	5	1	-3	7	x	x	x
C=C(C)C(O)Cc1c(OC)ccc(C(=O)/C=C/c2ccc(O)cc2)c1O (stereo not drawn)	16	2	-2	10	x	x	x
COc1ccc(OC)c(S(=O)(=O)Nc2ccc(O)c3ccccc23)c1	52*	0	1	18	36	102	i
COc1ccccc1C(CCNCc1ccc(N(C)C)cc1)c1ccc(OC(C)C)cc1 (stereo not drawn)	65*	4	1	2	x	62	i
CC(=O)c1cccc(NC(=O)COC(=O)c2ccc(S(C)(=O)=O)c([N+](=O)[O-])c2)c1	68*	3	-4	31	-67	99	i
CCC(NC(=O)c1cc(COc2cncc(Cl)c2)on1)c1ccc(C)cc1 (stereo not drawn)	-1	1	-3	13	x	88	i
COc1ccc(NC(=O)CN(c2cc(C)cc(C)c2)S(=O)(=O)c2c(C)n[nH]c2C)cc1	3	6	-4	4	43	x	x
Cc1ccc2oc(-c3cccc(N)c3)nc2c1	0	-2	-7	11	1	x	x
Cc1nc2oc3c(=O)[nH]cnc3c2c2c1COC(C)(C)C2	-4	-1	-4	0	-17	99	i
SMILES	Beta2AR agonist	CHOP UPR activ	UPR XBP1 act	VLA-4 inh	CHOP inh	B2AR ag CP1	FAP fluor counter
COC(=O)c1ccc(CN2CCC(Oc3ccc(C(=O)N4CCCCC4)cc3)CC2)cc1	4	0	-5	6	x	115	i
COc1ccc(CN(C)Cc2c(O)ccc3cc(Br)ccc23)cc1OC	43*	-1	-2	11	x	104	i
CCOC(=O)C(C)CC(C)C(=O)N1CCOCCOCCN(C(=O)C(C)CC(C)C(=O)OCC)CCOCC1 (stereo not drawn)	1	0	2	4	-1	x	x
O=S(=O)(Nc1cccc(-c2cn3cccnc3n2)c1)c1ccc(-c2ccccc2)cc1	110*	0	-2	18	-2	12*	i
CCC(CO)Oc1cc(NCc2ccccc2Cl)c2ncn(C(C)C)c2c1 (stereo not drawn)	9	1	-1	-6	x	x	x
COc1ccc(-c2cnnc(N/N=C/c3c(C)nn(-c4ccccc4)c3Cl)n2)cc1	11	x	x	38	70	x	x
COc1ccc(Nc2nc(C)cc(=O)[nH]2)c(OC)c1	1	0	-2	3	19	x	x
Cn1cccc1C(=O)NC(=O)COC(=O)CC12CC3CC(CC(Br)(C3)C1)C2	-6	0	0	1	29	x	x
CCC(=N\NC(=O)COc1ccccc1OC)/C(CC)=N/NC(=O)COc1ccccc1OC	-1	0	1	9	x	x	x
Nc1cc(-c2ccc(Cl)cc2)nn1-c1ccccc1	1	5	0	11	-14	x	x
CC(=O)Nc1ccc(S(=O)(=O)NCCc2csc(-c3cccnc3)n2)cc1	83*	-3	0	-2	x	13*	i
CC(COc1ccccc1)NC(C)C(O)c1ccc(O)cc1 (stereo not drawn)	-3	2	-12	0	12	116	i
Cc1cc(NC(=O)COC(=O)c2ccc([N+](=O)[O-])cc2Cl)no1	2	-2	0	0	x	x	x
CCOc1cc(-c2nc3ccccn3c2NCC2CCCO2)ccc1O (stereo not drawn)	20	-3	-2	-11	11	30*	i
COC(=O)CS(=O)(=O)c1ccsc1C(=O)Nc1ccc(F)c(F)c1	47*	1	-3	-2	9	101	i
O=C1ON=C(c2ccccc2)/C1=C/c1cccnc1	-3	x	x	x	25	100	i
CN(Cc1ccccc1F)c1nc(-c2cccnc2)nc2ccccc12	80*	0	3	2	x	53*	i
